Source: publication PMC10038104 (ACS infectious diseases, 2022)
Values after ≈ are worked out from the molar mass of the structure shown. Positions of bridges follow the written chain, without caps; N, C: chain ends. Residues, ends and D or L forms follow the SMILES beside them.

Experiments:
elastase = elastase digestion; format: in vitro ADME; settings: 50 mM Tris pH 9.0, 0.04 mg/mL elastase, 1 hour, 25 °C, LC-MS
[1] = tested on: Klebsiella aerogenes ATCC 13048; assay: spot-on-lawn assay in M63 agar; format: cell-based; settings: purified peptide dissolved in water
Method in brief: (§1)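 Purified peptide in water, concentration set by A280. Each strain was grown overnight in LB, then subcultured in LB to mid-exponential phase (OD600 ~0.4-0.6). It was seeded at ~10^7 CFU/mL into molten M63 soft agar, overlaid on M63 agar and dried. Peptide was spotted at various concentrations and dried. After overnight incubation, zones of inhibition were scored; the last visible spot was taken as MIC.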

B. subtilis 168 = assay: spot-on-lawn assay in M63 agar; format: cell-based; settings: purified peptide dissolved in water
Method in brief: as §1

trypsin = trypsin (Sus scrofa, UniProt P00761); assay: trypsin digestion; format: in vitro ADME; settings: 50 mM ammonium bicarbonate, 1:100 trypsin:peptide weight ratio, 30 minutes to 1 hour, LC-MS
[2] = tested on: carboxypeptidase B and carboxypeptidase Y; assay: carboxypeptidase treatment; settings: 20 °C, 16 hours, 50 mM sodium acetate pH 6.0, LC-MS
[3] = tested on: Enterobacter cloacae ATCC 13047; format: cell-based
E. coli MG1655 = assay: spot-on-lawn assay in M63 agar; format: cell-based; settings: purified peptide dissolved in water
Method in brief: as §1

thermolysin = thermolysin (Bacillus thermoproteolyticus, UniProt P00800); assay: thermolysin digestion; format: in vitro ADME; settings: 50 mM Tris, 0.5 mM CaCl2, pH 8.0, 0.04 mg/mL thermolysin, 1 hour, 30 °C, LC-MS
[4] = 37 °C, pure water, 72 hours, 18 μM, relative peak area by LC-MS
E. asburiae DSM 17506 = format: cell-based
[5] = tested on: Salmonella enterica serovar Newport; assay: spot-on-lawn assay in M63 agar; format: cell-based; settings: purified peptide dissolved in water
Method in brief: as §1

[6] = tested on: clinical isolates of Enterobacter; assay: spot-on-lawn assay, the other 6 clinical isolates; format: cell-based; settings: the other 6 of 12 clinical isolates (Table S4B)
Method in brief: as §1

E. coli XL-1 Blue = assay: intracellular expression from plasmid with cloD gene removed; format: cell-based; settings: LB agar with IPTG; plasmid without cloD so that the peptide cannot be exported
E. amnigenus = settings: 16 h
α-chymotrypsin = α-chymotrypsin (Bos taurus, UniProt P00766); assay: α-chymotrypsin digestion; format: in vitro ADME; settings: 100 mM Tris, 10 mM CaCl2, pH 8.0, 0.04 mg/mL α-chymotrypsin, 1 hour, 25 °C, LC-MS
E. mori DSM 26271 = format: cell-based
[7] = tested on: E. nimipressuralis DSM 18955; format: cell-based
[8] = tested on: Enterobacter kobei BAA-260; assay: spot-on-lawn assay in M63 agar; format: cell-based; settings: purified peptide dissolved in water
Method in brief: as §1

[9] = tested on: Enterobacter hormaechei ATCC 700323; assay: spot-on-lawn assay in M63 agar; format: cell-based; settings: purified peptide dissolved in water
Method in brief: as §1

Chain of thermolysin (P00800 233-548): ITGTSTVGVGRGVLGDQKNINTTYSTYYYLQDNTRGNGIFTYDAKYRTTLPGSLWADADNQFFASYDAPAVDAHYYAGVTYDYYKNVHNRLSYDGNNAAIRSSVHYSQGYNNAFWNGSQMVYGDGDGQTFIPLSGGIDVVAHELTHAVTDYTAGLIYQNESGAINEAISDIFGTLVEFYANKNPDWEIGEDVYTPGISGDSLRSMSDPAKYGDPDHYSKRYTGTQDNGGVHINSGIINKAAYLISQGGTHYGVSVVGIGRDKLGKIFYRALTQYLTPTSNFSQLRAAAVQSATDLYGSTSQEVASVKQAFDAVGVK
Chain of trypsin (P00761 9-231): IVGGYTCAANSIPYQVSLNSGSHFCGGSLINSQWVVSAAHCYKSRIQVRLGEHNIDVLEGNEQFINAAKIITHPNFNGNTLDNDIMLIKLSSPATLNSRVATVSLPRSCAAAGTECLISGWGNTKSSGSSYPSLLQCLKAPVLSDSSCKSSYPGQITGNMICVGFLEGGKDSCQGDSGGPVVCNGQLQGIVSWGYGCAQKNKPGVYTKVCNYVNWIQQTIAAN

In the case of CC[C@H](C)[C@@H]1NC(=O)[C@H](CCCNC(=N)N)NC(=O)[C@H](CC(=O)O)NC(=O)[C@H](C(C)C)NC(=O)[C@H](CO)NC(=O)[C@H](Cc2c[nH]cn2)NC(=O)CNC(=O)CC[C@@H](C(=O)N[C@@H](Cc2ccc(O)cc2)C(=O)N[C@@H](Cc2ccccc2)C(=O)NCC(=O)N2CCC[C@H]2C(=O)N2CCC[C@H]2C(=O)NCC(=O)N[C@@H](CC(C)C)C(=O)N2CCC[C@H]2C(=O)NCC(=O)N2CCC[C@H]2C(=O)N[C@H](C(=O)N[C@@H](CC(C)C)C(=O)N[C@@H](Cc2ccccc2)C(=O)N[C@@H](Cc2ccc(O)cc2)C(=O)N[C@@H](CO)C(=O)O)C(C)C)NC(=O)[C@@H]2CCCN2C1=O [cloacaenodin] (GHSVDRIPEYFGPPGLPGPVLFYS-OH; lactam N-9; C-terminus assumed), the “MIC in M63 media (liquid)” value (E. cloacae; 16 h) is reported as 0.94 µM (≈ 2.43 µg/mL), the “cell morphology under the microscope” value (E. cloacae; E. cloacae cells treated with sub-MIC values, broth microdilution cultures) is reported as “exhibited a degree of filamentation” and the “susceptibility to proteolysis by elastase” value (elastase) is reported as “remained resistant to proteolysis”. The “antimicrobial activity (zones of inhibition)” value [1] was “no observed activity”, the “antimicrobial activity (zones of inhibition)” value (B. subtilis 168) was “no observed activity” and the “susceptibility to proteolysis by trypsin” value (trypsin) was “remained resistant to proteolysis”. For the same compound, the “susceptibility to C-terminal proteolysis by carboxypeptidase” value [2] was “resistant to C-terminal proteolysis”, the “MIC in M63 media (agar)” value [3] was 7.5 µM (≈ 19.4 µg/mL) and the “antimicrobial activity (zones of inhibition)” value (E. coli MG1655) was “no observed activity”. For the same compound, the “susceptibility to proteolysis by thermolysin” value (thermolysin) was “remained resistant to proteolysis”, the fraction remaining threaded [4] was ~ 83% and the “MIC in M63 media (agar)” value (E. asburiae DSM 17506) was 3.8 µM (≈ 9.82 µg/mL). For the same compound, the “antimicrobial activity (zones of inhibition)” value [5] was “no observed activity”, the antimicrobial activity [6] was “weak or no activity” and the “E. coli growth upon IPTG-induced intracellular expression without cloD” value (E. coli XL-1 Blue) was “colonies did not appear”. For the same compound, the “MIC in M63 media (liquid)” value (E. amnigenus) was 0.23 µM (≈ 0.594 µg/mL), the “susceptibility to proteolysis by chymotrypsin” value (α-chymotrypsin) was “remained resistant to proteolysis” and the “MIC in M63 media (agar)” value (E. mori DSM 26271) was 1.9 µM (≈ 4.91 µg/mL). For the same compound, the “MIC in M63 media (agar)” value [7] was 1.9 µM (≈ 4.91 µg/mL), the “antimicrobial activity (zones of inhibition)” value [8] was “no observed activity” and the “antimicrobial activity (zones of inhibition)” value [9] was “no observed activity”.
